Assay outcomes as filed in PubChem.
Only some compounds are listed: those with a hit (about 3.5% of all), similar ones and a draw of the others.
RGS4 act: potentiators or activators of RGS4 | HEK293 M3R/inducible RGS4, carbachol calcium flux Fluo4; active compounds read low | B-score at 10 µM | 0.92% of 310,000 active | AID 463111;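 active = B-score of the integrated calcium signal more than 4 SD below the library mean, with starting fluorescence not abnormally high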;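 note: negative B-score means reduced calcium response which marks RGS4 activation or potentiation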
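Material: M3R-expressing HEK293 line, RGS4 induced by doxycycline | Schedule: Overnight RGS4 induction, 30 min dye load 37 °C, 20 min compound RT | Measured by: Fluo4 fluorescence kinetic imaging of calcium | Read-out: Integrated calcium ratio converted to B score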
RGS4 block: human RGS4 inhibition | P49798 | HEK293 M3R/RGS4 inducible, Fluo-4 calcium flux; active compounds read high; triggered by carbachol at its EC20 | B-score at 10 µM | 0.45% of 310,000 active;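 active = B-score, a plate-corrected calcium signal, over three deviations above library mean, with baseline fluorescence within five deviations of library mean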;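 note: RGS4 expression induced by doxycycline in cells with stable M3 receptor; B-score is computed from the integrated fluorescence ratio over baseline after carbachol; higher B-score means a larger calcium signal and so more RGS4 inhibition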
Target sequence (P49798 whole entry, looked up): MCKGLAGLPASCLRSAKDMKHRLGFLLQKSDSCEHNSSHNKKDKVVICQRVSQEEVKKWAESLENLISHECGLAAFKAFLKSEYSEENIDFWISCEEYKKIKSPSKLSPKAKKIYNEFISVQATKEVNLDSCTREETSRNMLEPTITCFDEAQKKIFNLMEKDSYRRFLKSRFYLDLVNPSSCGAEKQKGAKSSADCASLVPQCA
MrgX1 antag: antagonists of human MrgX1 receptor | Q96LB2 | MRGX1-HEK293 calcium flux, Fluo-4, BAM8-22 antagonism; active compounds read low | B-score at 10 µM | 1.3% of 310,000 active | AID 588676;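 active = calcium-response B-score plate-corrected more than 3 library SD below zero, starting fluorescence within 5 deviations, no agonist response on first addition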;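 note: peak minus trough fluorescence over baseline after final BAM8-22 challenge near maximal dose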
Target sequence (Q96LB2 whole entry, looked up): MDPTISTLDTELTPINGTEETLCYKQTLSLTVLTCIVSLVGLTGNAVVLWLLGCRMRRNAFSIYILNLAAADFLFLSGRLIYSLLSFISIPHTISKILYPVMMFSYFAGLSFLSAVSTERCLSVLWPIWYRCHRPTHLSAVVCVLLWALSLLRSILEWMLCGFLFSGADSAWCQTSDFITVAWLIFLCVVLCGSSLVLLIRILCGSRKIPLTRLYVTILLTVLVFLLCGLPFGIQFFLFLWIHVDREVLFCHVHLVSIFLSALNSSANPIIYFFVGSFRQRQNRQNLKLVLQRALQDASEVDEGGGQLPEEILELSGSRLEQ
MrgX1 agonist: human MrgX1 receptor agonism, primary screen | Q96LB2 | MrgX1-HEK293 cells, Fluo-4 calcium fluorescence, agonist mode; active compounds read high | B-score at 10 µM | 0.44% of 310,000 active;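 active = calcium response B-score plate-corrected fluorescence ratio at least 3 library SD, with starting fluorescence B-score inside 5 SD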
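Material – MrgX1-expressing HEK293 cells · Input – 15,000 cells seeded per well · Dosing – compound as first of three additions · Times – overnight seeding, then 1 h dark dye loading · Measured by – kinetic Fluo-4 NW fluorescence of intracellular calcium · Read-out – B-scored fluorescence response ratio · Benchmarks – positive and negative control wells on each plate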
MrgX1 PAM: allosterically activates human MrgX1 receptor signaling; Q96LB2; B-score at 10 µM; MrgX1-HEK293, Fluo-4 calcium flux, FDSS; active compounds read high; 0.63% of 310,000 active;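 active = plate-corrected calcium response at least 3 library SD above typical, normal starting fluorescence, not activating the receptor alone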;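 note: compound read alongside a low EC10 to EC30 dose of BAM8-22 agonist; peak minus trough fluorescence over baseline measured at the second addition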
MrgX1 ag confirm: human MrgX1 agonism, re-confirmation screen; shares compounds with MrgX1 agonist; MrgX1-HEK293, Fluo-4 calcium fluorescence, FDSS; activation, % at 10 µM; 78% of 600 active; AID 602412;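 active = calcium signal rise, corrected for plate position, at least 3 library SD high, with starting brightness within 5 such deviations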
HEK293 Ca flux: activity in parental HEK293 cells lacking MrgX1. shares compounds with MrgX1 antag. Fluo-4 calcium fluorescence, FDSS. fluorescence ratio F(max-min)/F0 at 10 µM. 2% of 4,000 active. AID 624111;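 active = duplicate-averaged calcium fluorescence ratio at least three times the standard deviation of buffer wells, a nonspecific response in parental cells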
HEK293 Ca counter: activity in parental HEK293 cells without MrgX1. shares compounds with MrgX1 antag. parental HEK293 calcium flux, Fluo-4 fluorescence ratio; active compounds read high. fluorescence ratio F(max-min)/F0 at 10 µM. 0.4% of 4,000 active. AID 624114;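 active = calcium fluorescence ratio, averaged over duplicates, at least 3 SD of the buffer-well ratio, meaning a nonspecific response in receptor-free cells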;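 note: untransfected parental HEK293 lacking MrgX1 used as counterscreen for MrgX1 allosteric activators; fluorescence change taken during the second addition on a kinetic imager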
HEK293 Ca cntr2: MrgX1 activator counter-screen hit in parental HEK293 cells; shares compounds with MrgX1 antag; Fluo-4 calcium fluorescence (FDSS); active compounds read high; fluorescence ratio F(max-min)/F0 at 10 µM; 8.7% of 4,000 active; AID 624115;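 active = calcium fluorescence ratio at least three times the spread of buffer wells, meaning a non-specific response in parental cells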
Hits are given with their value.

For O=c1[nH]c(-c2ccccc2)nc(-c2ccccc2)c1Cl the results were RGS4 act inactive, RGS4 block inactive, MrgX1 antag inactive, MrgX1 agonist inactive and MrgX1 PAM inactive.
`CC1CN(c2nn3c(=O)c4ccccc4nc3c3ccccc23)CC(C)O1` (centres undefined) gave RGS4 act inactive, RGS4 block inactive, MrgX1 antag inactive, MrgX1 agonist inactive and MrgX1 PAM inactive.
Cc1csc(NC(=O)c2cc(=O)[nH]c3ccc(S(=O)(=O)N4CCOCC4)cc23)n1 was read as RGS4 act inactive, RGS4 block inactive, MrgX1 antag inactive, MrgX1 agonist 55, MrgX1 PAM inactive, MrgX1 ag confirm 266%, HEK293 Ca flux inactive, HEK293 Ca counter inactive and HEK293 Ca cntr2 inactive.
For COc1ccc(NC(=O)c2cccnc2N2CCOCC2)cc1 the results were RGS4 act inactive, RGS4 block inactive, MrgX1 antag inactive, MrgX1 agonist inactive and MrgX1 PAM inactive.
Screening O=C(/C=C\Nc1ccc2c(c1)OCO2)c1ccc(Cl)s1 returned RGS4 act inactive, RGS4 block inactive, MrgX1 antag inactive, MrgX1 agonist inactive and MrgX1 PAM inactive.
`Cc1c(C(=O)OCc2nc3scc(-c4ccccc4)c3c(=O)[nH]2)cccc1[N+](=O)[O-]` gave RGS4 act inactive, RGS4 block inactive, MrgX1 antag inactive, MrgX1 agonist inactive and MrgX1 PAM inactive.
`CCOC(=O)N1CCN(C(=O)c2c[nH]c3ccc(S(=O)(=O)N(C)c4cccc(C)c4)cc3c2=O)CC1` gave RGS4 act inactive, RGS4 block inactive, MrgX1 antag inactive, MrgX1 agonist 34, MrgX1 PAM inactive, MrgX1 ag confirm 191%, HEK293 Ca flux inactive, HEK293 Ca counter inactive and HEK293 Ca cntr2 50.
CCOc1ccc(N=NC2C(=O)N(C(N)=S)N=C2C)cc1 (centres undefined) was read as RGS4 act inactive, RGS4 block inactive, MrgX1 antag inactive, MrgX1 agonist inactive and MrgX1 PAM inactive.
For COc1ccc2c(n1)Sc1nc3ccccc3nc1N2 the results were RGS4 act inactive, RGS4 block inactive, MrgX1 antag inactive, MrgX1 agonist 40, MrgX1 PAM inactive, MrgX1 ag confirm 501%, HEK293 Ca flux 0.18, HEK293 Ca counter inactive and HEK293 Ca cntr2 122.
For CCC1c2ccc(C)n2CCN1C(=O)Nc1cc(Cl)ccc1OC (centres undefined) the results were RGS4 act inactive, RGS4 block inactive, MrgX1 antag inactive, MrgX1 agonist 33, MrgX1 PAM inactive, MrgX1 ag confirm inactive, HEK293 Ca flux inactive, HEK293 Ca counter inactive and HEK293 Ca cntr2 inactive.
Cc1csc(=O)n1CCC(=O)OCC(=O)Nc1ccc(Cl)cn1 was read as RGS4 act inactive, RGS4 block inactive, MrgX1 antag inactive, MrgX1 agonist inactive and MrgX1 PAM inactive.
Cc1ccc(-n2c(CCC(=O)O)ccc2-c2cccs2)cc1 was read as RGS4 act inactive, RGS4 block inactive, MrgX1 antag inactive, MrgX1 agonist 33, MrgX1 PAM inactive, MrgX1 ag confirm 149%, HEK293 Ca flux inactive, HEK293 Ca counter inactive and HEK293 Ca cntr2 inactive.
`CC(=O)[C@@]1(O)CC[C@H]2[C@@H]3CCC4=CC(=O)CC[C@]4(C)[C@H]3[C@@H](O)C[C@@]21C` gave RGS4 act inactive, RGS4 block inactive, MrgX1 antag inactive, MrgX1 agonist 48, MrgX1 PAM inactive, MrgX1 ag confirm inactive, HEK293 Ca flux inactive, HEK293 Ca counter inactive and HEK293 Ca cntr2 inactive.
For O=C(COC(=O)c1nc(Cl)ccc1Cl)Nc1ccc2c(c1)OCO2 the results were RGS4 act inactive, RGS4 block inactive, MrgX1 antag inactive, MrgX1 agonist 28, MrgX1 PAM inactive, MrgX1 ag confirm inactive, HEK293 Ca flux inactive, HEK293 Ca counter inactive and HEK293 Ca cntr2 inactive.
N#CCCC(CCC#N)(CCC#N)c1cc[n+](CCc2ccccn2)cc1 was read as RGS4 act inactive, RGS4 block inactive, MrgX1 antag inactive, MrgX1 agonist inactive and MrgX1 PAM inactive.
Screening CC1=Nc2ccc(C)c3nc(C)cc(c23)N1c1ccc(C)cc1 returned RGS4 act inactive, RGS4 block inactive, MrgX1 antag inactive, MrgX1 agonist 38, MrgX1 PAM inactive, MrgX1 ag confirm 191%, HEK293 Ca flux inactive, HEK293 Ca counter inactive and HEK293 Ca cntr2 inactive.
`Cc1ccc(S(=O)(=O)C2(C(=O)N3CCN(c4ccccc4F)CC3)CC2)cc1` gave RGS4 act inactive, RGS4 block inactive, MrgX1 antag inactive, MrgX1 agonist inactive and MrgX1 PAM inactive.
Screening CCC(CC)c1nc(C#N)c(NCc2ccccc2)o1 returned RGS4 act inactive, RGS4 block inactive, MrgX1 antag inactive, MrgX1 agonist 27, MrgX1 PAM inactive, MrgX1 ag confirm 230%, HEK293 Ca flux inactive, HEK293 Ca counter inactive and HEK293 Ca cntr2 50.
`c1ccc(-c2nc(N3CCN(c4ccccc4)CC3)nc(-n3ccnc3)n2)cc1` gave RGS4 act inactive, RGS4 block inactive, MrgX1 antag inactive, MrgX1 agonist inactive and MrgX1 PAM inactive.
CN(C)S(=O)(=O)N(CC(=O)Nc1ccc2ccccc2c1)c1ccccc1 was read as RGS4 act inactive, RGS4 block inactive, MrgX1 antag inactive, MrgX1 agonist inactive and MrgX1 PAM inactive.
Screening CCCCOc1ccc(CSc2nnc(C)n2N)cc1[N+](=O)[O-] returned RGS4 act inactive, RGS4 block inactive, MrgX1 antag inactive, MrgX1 agonist inactive and MrgX1 PAM inactive.
Screening Cc1cc(O)c(S(=O)(=O)c2ccccc2)c(C)c1NS(=O)(=O)c1ccccc1 returned RGS4 act inactive, RGS4 block inactive, MrgX1 antag inactive, MrgX1 agonist inactive and MrgX1 PAM inactive.
For N#CSCC(=O)c1cccc2ccccc12 the results were MrgX1 antag inactive, MrgX1 agonist 27, MrgX1 PAM inactive, MrgX1 ag confirm 230%, HEK293 Ca flux inactive, HEK293 Ca counter inactive and HEK293 Ca cntr2 inactive.
Screening CC(=O)N1CCc2cc(Br)cc(S(=O)(=O)CCC(=O)N3CCN(c4ccccn4)CC3)c21 returned RGS4 act inactive, RGS4 block inactive, MrgX1 antag inactive, MrgX1 agonist inactive and MrgX1 PAM inactive.
